{
  "source": "ChEMBL document CHEMBL1122646",
  "about": "“Synthesis of pyridine derivatives of L-phenylalanine as antisickling reagents” (1984)",
  "assay_type_in_all_cases": "functional",
  "key": {"[1]": {"experiment": "Antisickling activity and percentage of cells sickled after incubation in 3 mM solution under oxygen content 4.06% was reported at 30.8 mm of Hg pressure.", "outline": "(§1)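 Washed homozygous SS erythrocytes (HbF <8%, MCHC 33.5 g %, stored 4 °C, used within 24 h) at 1.0% hematocrit in PBS pH 7.2 (295 mosmol/kg, 0.5% w/v BSA) with 3 mM compound. Incubated 1 h at 37 °C with rotation. Cells were air-exposed 10 min, deoxygenated with 4.06% O2/4.4% CO2/N2, or deoxygenated with N2 alone. PO2 measured, then anaerobic fixation, 30 min RT.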"}, "[2]": {"experiment": "Antisickling activity and change in mean corpuscular hemoglobin ratio was reported at a concentration of 3.65 mM.", "outline": "(§2)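 Erythrocytes incubated with compound as in the morphological assay (PBS pH 7.2, 295 mosmol/kg, 0.5% BSA, 37 °C) but at 10% hematocrit. Triplicate readings on each of three aliquots taken 1 to 3 h after exposure. Lysis and cyanomet-Hb conversion, then MCHC read on a Coulter hemoglobinometer. Values averaged over nine measurements and expressed as MCHC0/MCHC.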"}, "[3]": {"experiment": "Aantisickling activity and percentage of cells sickled after incubation in 3 mM solution under oxygen content 0.0% was reported.", "outline": "as §1"}, "[4]": {"experiment": "Effect of 3 mM of compound on homozygous sickle cells at a total oxygen saturation of 47% and estimates of volume fraction of HbS polymer present was determined.", "outline": "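Homozygous SS cells (MCHC 33.9 g %) at 1% Hct with 3 mM compound, deoxygenated at 37 °C with 4.06% O2 gas (47% total O2 saturation per O2 affinity curve in PBS pH 7.392). Suspension forced through a 5-μm polycarbonate membrane at 3.1 cmHg. Passed cells weighed after 5-6 min, corrected for interstitial solvent with 3H-methoxyinulin. R = deoxygenated/oxygenated recovered weight. fp calculated with Cp 0.69 g/cm3 and Cs0 0.164 g/cm3.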"}, "[5]": {"experiment": "Antisickling activity and change in mean corpuscular hemoglobin ratio was reported at a concentration of 4.80 mM.", "outline": "as §2"}, "[6]": {"experiment": "Antisickling activity and percentage of cells sickled after incubation in 3 mM solution under oxygen content 20.1% was reported at normal atmospheric pressure.", "outline": "as §1"}, "[7]": {"experiment": "Antisickling activity and change in mean corpuscular hemoglobin ratio was reported at a concentration of 1.35 mM.", "outline": "as §2"}, "[8]": {"experiment": "Antisickling activity and change in mean corpuscular hemoglobin ratio was reported at a concentration of 2.55 mM.", "outline": "as §2"}},
  "data": [
    {"smiles": "Cl.Cl.NC(Cc1ccccc1)C(=O)Nc1ccccn1", "note": "(centres undefined)", "values": [
      {"measurement": "Cells sickled", "setting": "[1]", "value": 32.6, "unit": "%"},
      {"measurement": "Ratio", "setting": "[2]", "value": 1.11},
      {"measurement": "Cells sickled", "setting": "[3]", "value": 71.1, "unit": "%"},
      {"measurement": "fp", "setting": "[4]", "value": 0.24},
      {"measurement": "Ratio", "setting": "[5]", "value": 1.15},
      {"measurement": "Cells sickled", "setting": "[6]", "value": 9.1, "unit": "%"},
      {"measurement": "Ratio", "setting": "[7]", "value": 1.04},
      {"measurement": "Ratio", "setting": "[8]", "value": 1.08}
    ]},
    {"smiles": "Cl.Cl.NC(Cc1ccccc1)C(=O)Nc1cccnc1", "note": "(centres undefined)", "values": [
      {"measurement": "Cells sickled", "setting": "[1]", "value": 23.6, "unit": "%"},
      {"measurement": "Ratio", "setting": "[2]", "value": 1.13},
      {"measurement": "Cells sickled", "setting": "[3]", "value": 59, "unit": "%"},
      {"measurement": "fp", "setting": "[4]", "value": 0.24},
      {"measurement": "Ratio", "setting": "[5]", "value": 1.17},
      {"measurement": "Cells sickled", "setting": "[6]", "value": 11.4, "unit": "%"},
      {"measurement": "Ratio", "setting": "[7]", "value": 1.05},
      {"measurement": "Ratio", "setting": "[8]", "value": 1.07}
    ]},
    {"smiles": "Cl.Cl.NC(Cc1ccccc1)C(=O)Nc1ccncc1", "note": "(centres undefined)", "values": [
      {"measurement": "Cells sickled", "setting": "[1]", "value": 25.2, "unit": "%"},
      {"measurement": "Cells sickled", "setting": "[3]", "value": 70.8, "unit": "%"},
      {"measurement": "Cells sickled", "setting": "[6]", "value": 10.2, "unit": "%"}
    ]}
  ]
}
